Laboratory results published in ChEMBL document CHEMBL1817588, “Design and synthesis of 1,3-biarylsulfanyl derivatives as new anti-breast cancer agents” (Bioorg Med Chem, 2011).
Activity calls are given as the source filed them. No cut-off for these calls is given here.

Key:
MCF7 [1] = assay: Antiproliferative activity against human MCF7 cells expressing estrogen receptor after 48 hrs by MTT assay; type: functional, cell-based; details: MCF7, 48 h
Summary of the method: (§1)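 Cells seeded at 1×10^4/well in DMEM with 10% FBS for 24 h at 37 °C, then exposed to compounds for 48 h. MTT (5 mg/mL) added for 4 h. Formazan dissolved in DMSO and absorbance read at 540 nm. Routine culture used DMEM with 10% FBS, 5% CO2, reduced to 2% FBS for growth inhibition.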

MDA-MB-231 [2] = assay: Antiproliferative activity against estrogen receptor-deficient human MDA-MB-231 cells […] after 48 hrs by MTT assay; type: functional, cell-based; details: MDA-MB-231, 48 h; summary of the method: as §1
Ishikawa [3] = assay: Antiproliferative activity against human Ishikawa cells expressing estrogen receptor at 50 uM after 48 hrs by MTT assay; type: functional, cell-based
MDA-MB-231 [4] = assay: Antiproliferative activity against estrogen receptor-deficient human MDA-MB-231 cells […] at 50 uM after 48 hrs by MTT assay; type: functional, cell-based
MCF7 [5] = assay: Antiproliferative activity against human MCF7 cells expressing estrogen receptor at 50 uM after 48 hrs by MTT assay; type: functional, cell-based
Ishikawa [6] = assay: Antiproliferative activity against human Ishikawa cells expressing estrogen receptor after 48 hrs by MTT assay; type: functional, cell-based; summary of the method: as §1
HEK293 [7] = assay: Antiproliferative activity against human HEK293 cells after 48 hrs by MTT assay; type: cell-based; details: HEK293, 48 h; summary of the method: as §1
Rattus norvegicus [8] = species on record: Rattus norvegicus; assay: Displacement of [3H]-estradiol from estrogen receptor in rat uteri after 18 hrs by scintillation counting relative to 17beta-estradiol
Summary of the method: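 Cytosol from uteri of immature 20–21-day-old rats, in TEA buffer pH 7.4 (10 mM Tris, 1.5 mM EDTA, 0.02% azide). Incubated in triplicate with fixed 3H-estradiol ± competitor (DMF ≤5% final) for 18 h at 4 °C. Free ligand removed with dextran-coated charcoal (15 min, 800g 10 min), then supernatant counted. RBA taken at 50% inhibition from the bound-versus-log concentration plot.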

Rattus norvegicus [9] = assay: Estrogenic activity in Sprague-Dawley rat assessed as increase in uterine weight administered as po daily once for 3 days relative to control; type: functional; design: concentration or dose not given beside the values
Summary of the method: (§2)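 Immature female Sprague-Dawley rats given oral dosing once daily for 3 days on days 28–30 of age. Antiestrogenic arm co-dosed ethynylestradiol 0.02 mg/kg in 10% ethanol-water. Autopsy 24 h after last dose (day 31). Uterus excised, blotted and weighed, with vaginal opening and cornification also scored. Inhibition computed as (E − T)×100/E versus ethynylestradiol alone. Estrogenic gain expressed as percent increase over vehicle control.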

Rattus norvegicus [10] = assay: Antiestrogenic activity in Sprague-Dawley rat assessed as inhibition of uterine weight gain administered as po daily once for 3 days relative to 17alpha-ethynylestradiol; type: functional; summary of the method: as §2
Rattus norvegicus [11] = assay: Antiimplantation activity in Sprague-Dawley albino rat at 20 mg/kg, po after 10 days; type: functional
Summary of the method: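 Sperm-positive adult Sprague-Dawley females (180–220 g) mated with proven-fertile males. Compounds given orally as a gum acacia suspension on days 1–5 post-coitum, 5–7 animals per group. Vehicle-only group served as control.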

Bone [12] = assay: Antiosteoporotic activity in Sprague-Dawley rat [45Ca] pre-labeled bone assessed as inhibition of PTH-induced bone resorption after 96 hrs
Bone [13] = assay: Antiosteoporotic activity in Sprague-Dawley rat [45Ca] pre-labeled bone assessed as inhibition of PTH-induced bone resorption after 96 hrs relative to control
HEK293 [14] = assay: Antiproliferative activity against human HEK293 cells at 50 uM after 48 hrs by MTT assay; type: cell-based; details: hek293, 48 h

Row | SMILES | IC50 (MCF7 [1]) [µM] | IC50 (MDA-MB-231 [2]) [µM] | Activity (Ishikawa [3]) | IC50 (Ishikawa [6]) [µM] | other results
1 | Cc1ccc(SC(CC(=O)c2cccc(Cl)c2)c2ccc(C)cc2)cc1 (centres undefined) | 27 | 41 | inactive | – | –
2 | CCSC(CC(=O)c1ccc(OC)cc1)c1ccc(OC)cc1 (centres undefined) | 27 | – | inactive | – | Activity (MDA-MB-231 [4]): inactive
3 | Cc1ccc(SC(CC(=O)c2ccccc2)c2ccccc2)cc1 (centres undefined) | – | – | inactive | – | Activity (MCF7 [5]): inactive; Activity (MDA-MB-231 [4]): inactive
4 | O=C(CC(Sc1ccc(O)cc1)c1ccccc1)c1ccc(OCCN2CCCC2)cc1 (centres undefined) | 28.6 | 27 | – | 16 | IC50 (HEK293 [7]): 27.5 µM; RBA (Rattus norvegicus [8]): 0.67%; Activity (Rattus norvegicus [9]): 101%; inhibition (INH) (Rattus norvegicus [10]): 18%; Activity (Rattus norvegicus [11]): 60%; T/C (Bone [12]): 0.902; inhibition (INH) (Bone [13]): 9.8%
5 | CCSC(CC(=O)c1ccccc1)c1ccc(OC)cc1 (centres undefined) | 24 | – | inactive | – | Activity (MDA-MB-231 [4]): inactive
6 | O=C(CC(Sc1ccccc1)c1ccccc1)c1ccc(O)cc1 (centres undefined) | 24 | 38 | inactive | – | –
7 | O=C(O)CCSC(CC(=O)c1ccccc1)c1ccccc1 (centres undefined) | – | 42 | – | 23 | Activity (MCF7 [5]): inactive
8 | CSC(CC(=O)c1ccccc1)c1ccccc1 (centres undefined) | 25 | – | – | 25 | Activity (MDA-MB-231 [4]): inactive
9 | O=C(CC(Sc1ccc(O)cc1)c1cccc(O)c1)c1ccc(OCCN2CCCCC2)cc1 (centres undefined) | 12.2 | 19 | – | 17 | IC50 (HEK293 [7]): 65.8 µM; RBA (Rattus norvegicus [8]): 4.47%; Activity (Rattus norvegicus [9]): 79%; inhibition (INH) (Rattus norvegicus [10]): 31%; Activity (Rattus norvegicus [11]): 100%; T/C (Bone [12]): 0.812; inhibition (INH) (Bone [13]): 18.8%
10 | COc1ccc(C(=O)CC(Sc2ccccc2)c2ccccc2)cc1 (centres undefined) | 29 | 41 | inactive | – | –
11 | COc1ccc(C(CC(=O)c2ccccc2)Sc2ccc(C)cc2)cc1 (centres undefined) | 23 | 45 | – | 17 | –
12 | CCSC(CC(=O)c1ccc(OCCN(C)C)cc1)c1ccccc1 (centres undefined) | 27 | 38 | inactive | – | IC50 (HEK293 [7]): 32.8 µM; RBA (Rattus norvegicus [8]): 0.246%; Activity (Rattus norvegicus [9]): 212%; inhibition (INH) (Rattus norvegicus [10]): 4%; Activity (Rattus norvegicus [11]): inactive; T/C (Bone [12]): 0.944; inhibition (INH) (Bone [13]): 5.6%
13 | O=C(CC(Sc1ccccc1)c1ccccc1)c1cccc(Cl)c1 (centres undefined) | 29 | 32 | – | 29 | –
14 | O=C(CC(Sc1ccc(Cl)cc1)c1ccccc1)c1ccc([N+](=O)[O-])cc1 (centres undefined) | 25 | 29 | – | 21 | –
15 | COc1ccc(C(=O)CC(Sc2ccc(C)cc2)c2ccc(OC)cc2)cc1 (centres undefined) | 18 | 28 | inactive | – | Activity (HEK293 [14]): Non-toxic
16 | COc1ccc(C(CC(=O)c2ccc(Cl)cc2)Sc2ccccc2)cc1 (centres undefined) | – | – | – | 25 | Activity (MCF7 [5]): inactive; Activity (MDA-MB-231 [4]): inactive
17 | Cc1ccc(C(CC(=O)c2cccc(Cl)c2)Sc2ccccc2)cc1 (centres undefined) | 25 | 36 | – | 28 | –
18 | O=C(CC(Sc1ccc(O)cc1)c1ccccc1)c1ccc(OCCN2CCCCC2)cc1 (centres undefined) | 9.6 | 16.5 | – | 16.2 | IC50 (HEK293 [7]): 75.2 µM; RBA (Rattus norvegicus [8]): 5.27%; Activity (Rattus norvegicus [9]): 58%; inhibition (INH) (Rattus norvegicus [10]): 34%; Activity (Rattus norvegicus [11]): 100%; T/C (Bone [12]): 0.787; inhibition (INH) (Bone [13]): 21.3%

Row | SMILES | IC50 (MCF7 [1]) [µM] | IC50 (MDA-MB-231 [2]) [µM] | Activity (Ishikawa [3]) | IC50 (Ishikawa [6]) [µM] | other results
19 | CCSC(CC(=O)c1ccc(OCCN2CCCCC2)cc1)c1ccccc1 (centres undefined) | 32.8 | 40.2 | – | 28.5 | Activity (HEK293 [14]): Non-toxic; RBA (Rattus norvegicus [8]): 0.175%; Activity (Rattus norvegicus [9]): 134%; inhibition (INH) (Rattus norvegicus [10]): 7%; Activity (Rattus norvegicus [11]): inactive; T/C (Bone [12]): 0.947; inhibition (INH) (Bone [13]): 5.5%
20 | CCSC(CC(=O)c1ccccc1)c1ccc(O)cc1 (centres undefined) | – | – | inactive | – | Activity (MCF7 [5]): inactive; Activity (MDA-MB-231 [4]): inactive
21 | O=C(CC(Sc1ccc([N+](=O)[O-])cc1)c1ccccc1)c1ccccc1 (centres undefined) | – | 44 | – | 23 | Activity (MCF7 [5]): inactive
22 | O=C(CC(Sc1ccccc1)c1ccccc1)c1ccc2ccccc2c1 (centres undefined) | 30 | 48 | – | 26 | –
23 | CCSC(CC(=O)c1ccc(OCCN2CCCC2)cc1)c1ccccc1 (centres undefined) | 27 | > 50 | – | > 50 | IC50 (HEK293 [7]): 29.2 µM; RBA (Rattus norvegicus [8]): 0.191%; Activity (Rattus norvegicus [9]): 152%; inhibition (INH) (Rattus norvegicus [10]): 9%; Activity (Rattus norvegicus [11]): 100%; T/C (Bone [12]): 0.963; inhibition (INH) (Bone [13]): 3.7%
24 | O=C(CC(Sc1ccc(Cl)cc1)c1ccccc1)c1ccccc1 (centres undefined) | – | – | inactive | – | Activity (MCF7 [5]): inactive; Activity (MDA-MB-231 [4]): inactive
25 | CN(C)CCOc1ccc(C(=O)CC(Sc2ccccc2)c2ccccc2)cc1 (centres undefined) | > 50 | 27 | – | 20 | Activity (HEK293 [14]): Non-toxic; RBA (Rattus norvegicus [8]): 0.157%; Activity (Rattus norvegicus [9]): 174%; inhibition (INH) (Rattus norvegicus [10]): 12%; Activity (Rattus norvegicus [11]): inactive; T/C (Bone [12]): 0.863; inhibition (INH) (Bone [13]): 13.7%
26 | Cc1ccc(SC(CC(=O)c2ccc(OCCN(C)C)cc2)c2ccccc2)cc1 (centres undefined) | > 50 | 28 | inactive | – | Activity (HEK293 [14]): Non-toxic; RBA (Rattus norvegicus [8]): 0.245%; Activity (Rattus norvegicus [9]): 76%; inhibition (INH) (Rattus norvegicus [10]): 8%; Activity (Rattus norvegicus [11]): inactive; T/C (Bone [12]): 0.845; inhibition (INH) (Bone [13]): 15.5%
27 | O=C(c1ccc(OCCN2CCCCC2)cc1)c1c(-c2ccc(O)cc2)sc2cc(O)ccc12 [RALOXIFENE] | – | – | – | – | T/C (Bone [12]): 0.62; inhibition (INH) (Bone [13]): 38%
28 | O=C(CC(Sc1ccc(Cl)cc1)c1ccccc1)c1ccc(Cl)cc1 (centres undefined) | 28 | 31 | – | 24 | –
29 | Cc1cccc(SC(CC(=O)c2ccccc2)c2ccc(O)cc2)c1 (centres undefined) | 25 | 35 | – | 22 | –
30 | COc1ccc(C(CC(=O)c2ccccc2)SCCC(=O)O)cc1 (centres undefined) | – | 44 | – | 24 | Activity (MCF7 [5]): inactive
31 | O=C(CC(Sc1ccccc1)c1ccccc1)c1cccc([N+](=O)[O-])c1 (centres undefined) | 25 | 38 | – | 21 | –
32 | COc1ccc(C(CC(=O)c2ccccc2)Sc2ccc(Cl)cc2)cc1 (centres undefined) | 25 | 36 | – | 22 | –
33 | O=C(CC(Sc1ccc(O)cc1)c1ccc(O)cc1)c1ccc(OCCN2CCCC2)cc1 (centres undefined) | 25 | > 50 | – | 17.3 | IC50 (HEK293 [7]): 28.7 µM; RBA (Rattus norvegicus [8]): 5.15%; Activity (Rattus norvegicus [9]): 111%; inhibition (INH) (Rattus norvegicus [10]): 24%; Activity (Rattus norvegicus [11]): inactive; T/C (Bone [12]): 0.934; inhibition (INH) (Bone [13]): 6.6%
34 | CC/C(=C(\c1ccccc1)c1ccc(OCCN(C)C)cc1)c1ccccc1 [TAMOXIFEN] | 12.5 | – | – | 22.5 | RBA (Rattus norvegicus [8]): 2.2%; Activity (Rattus norvegicus [9]): 155%; inhibition (INH) (Rattus norvegicus [10]): 49%
35 | COc1ccc(C(=O)CC(Sc2ccc(Cl)cc2)c2ccccc2)cc1 (centres undefined) | – | – | – | 22 | Activity (MCF7 [5]): inactive; Activity (MDA-MB-231 [4]): inactive
36 | O=C(CC(Sc1ccccc1)c1ccc(O)cc1)c1ccccc1 (centres undefined) | 19 | 33 | inactive | – | IC50 (HEK293 [7]): 31.4 µM
